Measured values reported in ChEMBL document CHEMBL3804800, “(E)-3-Heteroarylidenechroman-4-ones as potent and selective monoamine oxidase-B inhibitors” (Eur J Med Chem, 2016).

What was measured:
[1] = Selectivity index, ratio of IC50 for human recombinant microsomal MAO-A expressed in baculovirus infected BTI-TN-5B1-4 cells to IC50 for human recombinant microsomal MAO-B expressed in baculovirus infected BTI-TN-5B1-4 cells
[2] = molecular target: T1, Amine oxidase [flavin-containing] A (Homo sapiens, UniProt P21397); assay: Inhibition of human recombinant microsomal MAO-A expressed in baculovirus infected BTI-TN-5B1-4 cells using p-tyramine as substrate assessed as reduction in H2O2 production at 100 uM preincubated for 15 mins followed by substrate addition measured for 15 mins Amplex red dye based fluorimetric method relative to control; details: for inhibition (INH): human, bti-tn-5b1-4, 0.25 h, 100 µM; for inhibition at 100 µM: BTI-TN-5B1-4, human, 0.25 h
T1 sequence (P21397 whole entry): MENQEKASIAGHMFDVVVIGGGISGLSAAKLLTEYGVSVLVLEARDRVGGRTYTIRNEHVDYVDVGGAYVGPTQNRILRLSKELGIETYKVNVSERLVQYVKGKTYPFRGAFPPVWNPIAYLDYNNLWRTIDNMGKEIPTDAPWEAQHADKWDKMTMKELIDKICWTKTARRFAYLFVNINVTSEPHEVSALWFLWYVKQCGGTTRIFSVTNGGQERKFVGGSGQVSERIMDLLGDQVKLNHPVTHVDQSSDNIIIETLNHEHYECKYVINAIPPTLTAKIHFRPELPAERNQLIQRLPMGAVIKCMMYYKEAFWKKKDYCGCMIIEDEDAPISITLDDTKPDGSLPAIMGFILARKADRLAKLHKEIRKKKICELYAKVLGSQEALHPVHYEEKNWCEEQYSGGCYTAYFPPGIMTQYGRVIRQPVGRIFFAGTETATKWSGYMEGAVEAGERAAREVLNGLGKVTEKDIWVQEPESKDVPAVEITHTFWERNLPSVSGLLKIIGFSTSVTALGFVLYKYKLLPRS
Method in brief: (§1)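 Microsomal hMAO-A or hMAO-B from baculovirus-infected BTI-TN-5B1-4 insect cells. Activity read as H2O2 formed from p-tyramine, detected by Amplex Red resorufin fluorescence. Test compounds were checked for direct reaction with Amplex Red. Highest concentration tested was 100 μM for some compounds and 1 mM for others. Mean ± S.E.M. from five experiments.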

[3] = molecular target: T2, Amine oxidase [flavin-containing] B (Homo sapiens, UniProt P27338); assay: biochemical; assay type: cell-based, BTI-TN-5B1-4
T2 sequence (P27338 whole entry): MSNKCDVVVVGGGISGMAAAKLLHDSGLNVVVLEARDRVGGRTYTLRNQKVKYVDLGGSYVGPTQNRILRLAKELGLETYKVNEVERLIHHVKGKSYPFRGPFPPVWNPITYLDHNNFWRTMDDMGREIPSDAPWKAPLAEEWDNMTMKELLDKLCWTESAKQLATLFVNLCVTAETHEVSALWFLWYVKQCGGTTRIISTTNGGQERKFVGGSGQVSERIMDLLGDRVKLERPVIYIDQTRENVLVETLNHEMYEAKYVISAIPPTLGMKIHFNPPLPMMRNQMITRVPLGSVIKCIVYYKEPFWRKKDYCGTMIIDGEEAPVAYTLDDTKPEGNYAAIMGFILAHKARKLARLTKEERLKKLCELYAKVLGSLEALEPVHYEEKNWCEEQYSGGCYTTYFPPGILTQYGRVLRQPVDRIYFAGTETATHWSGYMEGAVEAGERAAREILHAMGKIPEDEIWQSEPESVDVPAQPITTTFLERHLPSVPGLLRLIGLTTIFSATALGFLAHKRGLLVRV

[4] = molecular target: T2, Amine oxidase [flavin-containing] B; assay: Inhibition of human recombinant microsomal MAO-B expressed in baculovirus infected BTI-TN-5B1-4 cells using p-tyramine as substrate assessed as reduction in H2O2 production at 1 mM preincubated for 15 mins followed by substrate addition measured for 15 mins Amplex red dye based fluorimetric method; details: bti-tn-5b1-4, 0.25 h, 1000 µM; method in brief: as §1
[5] = molecular target: T2, Amine oxidase [flavin-containing] B; assay: Reversible inhibition of human recombinant microsomal MAO-B expressed in baculovirus infected BTI-TN-5B1-4 cells at 10 times IC50 using p-tyramine as substrate assessed as reduction in H2O2 production preincubated for 30 mins followed by substrate addition for 15 mins followed by compound dilution by Amplex red dye based fluorimetric method; details: bti-tn-5b1-4, 0.25 h
Method in brief: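 Dilution method. […] The mixture was then diluted 100-fold into buffer containing Amplex Red, horseradish peroxidase and p-tyramine, and the reaction was monitored for 15 min. Slope was compared with a control preincubated and diluted without inhibitor.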

SMILES	Ratio IC50 [1]	inhibition (INH) [2]	IC50 [3] [µM]	inhibition at 100 µM [2] [%]	inhibition (INH) [4]	inhibition (INH) [5]
Nc1ncc(/C=C2\COc3ccccc3C2=O)cn1	> 5.5	Not Active	18.3	–	–	–
COc1ccc2c(c1)OC/C(=C\c1c[nH]cn1)C2=O	9.4	–	10.6	40	–	–
CN(C)c1ccc(/C=C2\COc3cc(Cl)cc(Cl)c3C2=O)cn1	9.5	–	10.5	40	–	–
Nc1ccc(/C=C2\COc3ccccc3C2=O)cn1	> 42	Not Active	2.39	–	–	–
O=C1/C(=C/c2cccs2)COc2ccccc21	88	–	1.13	40	–	–
CN(C)c1ccc(/C=C2\COc3ccccc3C2=O)cn1	> 469	Not Active	0.213	–	–	–
O=C1/C(=C/c2ccccn2)COc2ccccc21	> 34	Not Active	2.94	–	–	–
O=C(NCCN1CCOCC1)c1ccc(Cl)cc1 [MOCLOBEMIDE]	–	–	–	–	Not Active	–
CN(C)c1ncc(/C=C2\COc3cc(Cl)cc(Cl)c3C2=O)cn1	> 9450	Not Active	0.0106	–	–	Active
O=C1/C(=C/c2ccncc2)COc2ccccc21	> 8	Not Active	12.4	–	–	–
O=C1/C(=C/c2cccnc2)COc2ccccc21	> 12	Not Active	8.23	–	–	–
O=C1Nc2ccccc2C1=O [ISATIN]	–	Not Active	–	–	–	–
O=C1/C(=C/c2ccsc2)COc2ccccc21	58	–	1.73	40	–	–
O=C1/C(=C/c2ccc[nH]2)COc2ccccc21	7.3	–	13.8	40	–	–
CN(C)c1ncc(/C=C2\COc3ccccc3C2=O)cn1	> 415	Not Active	0.241	–	–	–
O=C1/C(=C/c2c[nH]cn2)COc2ccccc21	5	–	20.2	40	–	–
COc1ccc2c(c1)OC/C(=C\c1cnc(N(C)C)nc1)C2=O	> 9.6	Not Active	10.4	–	–	–
O=C1/C(=C/c2c[nH]c3ccccc23)COc2ccccc21	551	–	0.181	40	–	–
O=C1/C(=C/c2c[nH]cn2)COc2cc(Cl)cc(Cl)c21	9.8	–	10.2	40	–	–
O=C1/C(=C/c2ccco2)COc2ccccc21	27	–	3.77	40	–	–
